Where “and” joins values, the source holds several entries; their conditions need not be identical. Identical values can stand only once.
Experiments:
EcYihV [1] = biological target: T1, EcYihV (Escherichia coli, UniProt P32143); experiment: SFP production, HPLC-MS/MS; format: biochemical; details: substrate inhibition; 1.0 mM ATP; pH 7.5, 5 mM MgCl2, 30 °C; no additive
T1 sequence (P32143 1-298): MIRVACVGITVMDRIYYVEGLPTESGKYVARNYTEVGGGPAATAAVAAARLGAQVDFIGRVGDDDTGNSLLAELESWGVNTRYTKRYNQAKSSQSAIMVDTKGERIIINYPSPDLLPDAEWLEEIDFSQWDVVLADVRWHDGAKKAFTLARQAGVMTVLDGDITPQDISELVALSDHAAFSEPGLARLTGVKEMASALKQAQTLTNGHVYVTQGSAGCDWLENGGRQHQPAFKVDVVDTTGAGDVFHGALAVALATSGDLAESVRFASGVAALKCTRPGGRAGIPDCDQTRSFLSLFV
Procedure, shortened: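 Recombinant E. coli YihV (36.6 nM) phosphorylating chemically synthesized sulfofructose (SF) to SFP. […] SFP formation was quantified by HPLC-MS/MS on a ZIC-HILIC column. Rates across SF concentrations were fitted to a substrate inhibition kinetic model.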

SeYihT = biological target: T2, SeYihT (Salmonella enterica, UniProt Q9L7R9); experiment: X-ray structure, in-crystal cleavage of SFP; format: binding; details: covalent Schiff base with Lys193
T2 sequence (Q9L7R9 1-292): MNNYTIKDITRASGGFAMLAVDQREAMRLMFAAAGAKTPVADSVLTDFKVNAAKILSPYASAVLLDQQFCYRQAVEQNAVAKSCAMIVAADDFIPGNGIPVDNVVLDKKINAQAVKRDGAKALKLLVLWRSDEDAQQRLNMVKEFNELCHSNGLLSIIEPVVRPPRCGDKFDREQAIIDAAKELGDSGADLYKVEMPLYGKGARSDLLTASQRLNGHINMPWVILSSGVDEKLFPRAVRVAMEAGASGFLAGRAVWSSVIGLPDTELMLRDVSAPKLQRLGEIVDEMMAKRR

[2] = biological target: Salmonella enterica YihS (SQ-SF isomerase), as measured by SEC-MALS (Salmonella enterica) (UniProt Q8ZKT7); experiment: SEC-MALS
EcYihV [3] = biological target: T1, EcYihV; experiment: effect of additive on SF phosphorylation, HPLC-MS/MS; format: biochemical; details: 1.0 mM ATP, varied SF, pH 7.5, 30 °C, activator
EcYihV [4] = biological target: T1, EcYihV; experiment: X-ray structure of cocrystal; format: binding; details: with Mg; open and closed subunits
purified protein [5] = substrate: O=C(COP(=O)(O)O)[C@@H](O)[C@H](O)[C@H](O)CS(=O)(=O)O; experiment: purified protein; details: SFP to SLA and DHAP
SEC-MALS = biological target: the molecule itself; experiment: SEC-MALS
purified protein [6] = substrate: Nc1ncnc2c1ncn2[C@@H]1O[C@H](COP(=O)(O)OP(=O)(O)OP(=O)(O)O)[C@@H](O)[C@H]1O; experiment: purified protein; details: 1.0 mM SF, 25 mM BTP pH 7.5, 25 mM KCl, 5 mM MgCl2, 30 °C

O=S(=O)(O)C[C@H]1OC(O)(CO)[C@@H](O)[C@@H]1O (some centres unmarked) [SF, 6-deoxy-6-sulfofructose]
KI (EcYihV [1]): 8.5 ± 2.8 mM

O=C(CO)COP(=O)(O)O [DHAP]
X-ray structure, in-crystal cleavage of SFP (SeYihT): a new Schiff base formed with a DHAP molecule could be modeled

Salmonella enterica YihS (SQ-SF isomerase), as measured by SEC-MALS (from UniProt Q8ZKT7 2-413) (enzyme)
stoichiometry N [2]: 6

C=C(OP(=O)(O)O)C(=O)O [PEP]
effect of additive on SF phosphorylation, HPLC-MS/MS (EcYihV [3]; 10 mM PEP): by F6P, FBP, PEP, and citrate (through effects on kcat/KM)

Nc1ncnc2c1ncn2[C@@H]1O[C@H](COP(=O)(O)OP(=O)(O)NP(=O)(O)O)[C@@H](O)[C@H]1O [AMPPNP]
X-ray structure of cocrystal (EcYihV [4]): AMPPNP resulted in the EcYihV·AMPPNP·Mg complex showing a surface-accessible nucleotide binding site

O=P(O)(O)OC[C@H]1OC(O)(COP(=O)(O)O)[C@@H](O)[C@@H]1O (some centres unmarked) [FBP]
effect of additive on SF phosphorylation, HPLC-MS/MS (EcYihV [3]; 10 mM FBP): by F6P, FBP, PEP, and citrate (through effects on kcat/KM)

B1: Salmonella enterica YihT (sulfofructose-1-phosphate aldolase) (enzyme, UniProt Q9L7R9 1-292, looked up)
chain: T2 sequence (Q9L7R9 1-292)
Km (purified protein [5]): 3570 ± 420 µM
kcat (purified protein [5]): 47.7 ± 2.4 s⁻¹
stoichiometry N (SEC-MALS): 4

B2: E. coli YihT (sulfofructose-1-phosphate aldolase) (enzyme, UniProt P32141 1-292, looked up)
chain: MNKYTINDITRASGGFAMLAVDQREAMRMMFAAAGAPAPVADSVLTDFKVNAAKALSPYASAILVDQQFCYRQVVEQNAIAKSCAMIVAADEFIPGNGIPVDSVVIDRKINPLQIKQDGGKALKLLVLWRSDEDAQQRLDMVKEFNELCHSHGLVSIIEPVVRPPRRGDKFDREQAIIDAAKELGDSGADLYKVEMPLYGKGPQQELLCASQRLNDHINMPWVILSSGVDEKLFPRAVRVAMTAGASGFLAGRAVWASVVGLPDNELMLRDVCAPKLQQLGDIVDEMMAKRR
stoichiometry N (SEC-MALS): 4

B3: E. coli YihV (sulfofructose kinase) (enzyme, UniProt P32143 1-298, looked up)
chain: T1 sequence (P32143 1-298)
Km (purified protein [6]): 1000 ± 200 µM
kcat (purified protein [6]): 3.1 s⁻¹
kcat/Km (purified protein [6]): 3200 M⁻¹ s⁻¹
stoichiometry N (SEC-MALS): 2 and 4
